From ChEMBL document CHEMBL1125497, “Synthesis and anticonvulsant activity of enaminones” (J Med Chem, 1992)

Assays:
[1] = Oral dose producing neurotoxic effects in 50% of rats; assay type: ADME, organism-based; settings: rat, in vivo
In short: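 Phase VI screen in male Sprague-Dawley rats dosed orally. MES protection and rotorod toxicity were scored as animals responding over animals tested at 0.25, 0.5, 1, 2 and 4 h.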

[2] = Antiepileptic activity in male CF1 mice 30 min after administration measured in subcutaneous pentylenetetrazole (scMet) test at a dose of 100 mg/kg (no. of animals treated /protected); activity value is 0/1; assay type: functional, Mus musculus
[3] = Dose protecting 50% of the mice from tonic hind limb extension at the time of […] after ip administration.; assay type: functional; settings: Mus musculus, Hindlimb
In short: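 Phase II quantification in CF1 male mice (ca. 24–34 g), dosing ip or po in 0.5% methylcellulose suspension. ED50 is protection from tonic hind limb extension in MES. TD50 is rotorod neurotoxicity. Both were read at time of peak effect and derived by Litchfield–Wilcoxon with 95% confidence limits.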

[4] = Antiepileptic activity in male CF1 mice 4 hr after administration measured in maximum electroshock seizure(MES) test at a dose of 100 mg/kg (no. of animals treated /protected); activity value is 0/3; assay type: functional, Mus musculus
Rattus norvegicus [5] = assay: Average seizure score for the rat cornea 0.5 hr after peroral administration of 0 mg/kg of compound; assay type: functional; settings: route oral
In short: (§1)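 Sprague-Dawley rats (85–95 g initial) were kindled with 4 s, 8 mA corneal stimulations (butacaine anesthesia) to 10 consecutive stage 5 seizures. After a vehicle shock and a 2-day shock-free period, test drug was given ip or po and a single shock applied at time of peak effect. Seizures were scored on a modified Racine 0–5 scale. ED50 is the dose reducing severity by 50% (Litchfield–Wilcoxon).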

[6] = Antiepileptic activity in male CF1 mice 4 hr after administration measured in maximum electroshock seizure(MES) test at a dose of 300 mg/kg; assay type: functional, Mus musculus
Rattus norvegicus [7] = assay: Per oral dose (50 mg/Kg) reducing rat corneal kindling 0.5 hr after administration.; assay type: functional; in short: as §1
Rattus norvegicus [8] = assay: Per oral dose (0 mg/Kg) reducing rat corneal kindling 0.5 hr after administration.; assay type: functional; in short: as §1
[9] = Antiepileptic activity in male CF1 mice 4 hr after administration measured in neurological toxicity (Tox) test at a dose of 300 mg/kg (no. of animals treated /protected); activity value is 0/2; assay type: functional, Mus musculus
[10] = Protective index was measured as TD50/ED50; assay type: ADME; settings: read-out: PI
[11] = Antiepileptic activity in male CF1 mice 4 hr after administration measured in subcutaneous pentylenetetrazole (scMet) test at a dose of 300 mg/kg (no. of animals treated /protected); activity value is 0/1; assay type: functional, Mus musculus
[12] = Antiepileptic activity in male CF1 mice 30 min after administration measured in subcutaneous pentylenetetrazole (scMet) test at a dose of 300 mg/kg (no. of animals treated /protected); activity value is 0/1; assay type: functional, Mus musculus
[13] = Protective index was measured as TD50/ED50 in rat on oral administration; assay type: ADME, organism-based; settings: in vivo, read-out: PI
[14] = Time of peak anticonvulsant effect in CF1 MICE after ip administration.; assay type: functional, Mus musculus
In short: (§2)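 Male CF1 mice (ca. 24–34 g), compound in 0.5% methylcellulose suspension given ip or po; time (h) at which MES protection (against tonic hind limb extension) peaked was recorded and used for ED50 determination.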

[15] = Time of peak neurotoxic effect in CF1 mice; assay type: ADME; settings: mouse, in vivo
In short: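 Male CF1 mice (ca. 24–34 g), compound ip in 0.5% methylcellulose suspension; neurological deficit assessed by rotorod test, time (h) of peak neurotoxic effect recorded for TD50 determination.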

Rattus norvegicus [16] = assay: Average seizure score for the rat cornea 0.5 hr after peroral administration of 75 mg/kg of compound; assay type: functional; settings: route oral; in short: as §1
[17] = Dose at which anticonvulsant activity was observed in mice; assay type: functional, Mus musculus
Rattus norvegicus [18] = assay: Average seizure score for the rat cornea 0.5 hr after peroral administration of 50 mg/kg of compound; assay type: functional; settings: route oral; in short: as §1
[19] = Time of peak anticonvulsant effect in CF1 mice; assay type: functional, Mus musculus; in short: as §2
[20] = Antiepileptic activity in male CF1 mice 4 hr after oral administration measured in maximum electroshock seizure(MES) test at a dose of 50 mg/kg (no. of animals treated /protected); activity value is 2/4; assay type: functional, Mus musculus
Rattus norvegicus [21] = assay: Per oral dose (60 mg/Kg) reducing rat corneal kindling 0.5 hr after administration.; assay type: functional; in short: as §1
Rattus norvegicus [22] = assay: Dose reducing the seizure severity in rat cornea 0.5 hr after peroral administration.; assay type: ADME, organism-based; settings: po; in short: as §1
[23] = Dose elevating electroshock induced seizure by 20% in CF1 mice after ip administration.; assay type: functional, Mus musculus
In short: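 In CF1 male mice (ca. 24–34 g), compound was given ip in 0.5% methylcellulose. The current giving hind limb extension in 50% of mice was found by the up-and-down method, with 15–25 mice per group and a vehicle control group run with each experimental group. At least three doses were tested. The dose raising threshold current by 20% was taken from a plot of dose against % threshold increase.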

[24] = Antiepileptic activity in male CF1 mice 30 min after administration measured in maximum electroshock seizure(MES) test at a dose of 300 mg/kg (no. of animals treated /protected); activity value is 1/1; assay type: functional, Mus musculus
[25] = Antiepileptic activity in male CF1 mice 1 hr after oral administration measured in maximum electroshock seizure(MES) test at a dose of 10 mg/kg; activity value is 4/4; assay type: functional, Mus musculus
Rattus norvegicus [26] = assay: Per oral dose (20 mg/Kg) reducing rat corneal kindling 0.5 hr after administration.; assay type: functional; in short: as §1
[27] = Antiepileptic activity in male CF1 mice 0.25 hr after oral administration measured in maximum electroshock seizure(MES) test at a dose of 10 mg/kg (no. of animals treated /protected); activity value is 3/4; assay type: functional, Mus musculus
Rattus norvegicus [28] = assay: Per oral dose (30 mg/Kg) reducing rat corneal kindling 0.5 hr after administration.; assay type: functional; in short: as §1
Rattus norvegicus [29] = assay: Per oral dose (40 mg/Kg) reducing rat corneal kindling 0.5 hr after administration.; assay type: functional; in short: as §1
[30] = Antiepileptic activity in male CF1 mice 0.5 hr after oral administration measured in neurological toxicity (Tox) test at a dose of 10 mg/kg (no. of animals treated /protected); activity value is 0/4; assay type: functional, Mus musculus
[31] = Antiepileptic activity in male CF1 mice 30 min after administration measured in maximum electroshock seizure(MES) test at a dose of 100 mg/kg (no. of animals treated /protected); activity value is 3/3; assay type: functional, Mus musculus
[32] = Antiepileptic activity in male CF1 mice 2.00 hours after oral administration measured in neurological toxicity (Tox) test at a dose of 6 mg/kg (no. of animals treated /protected); activity value is 0/4; assay type: functional, Mus musculus
[33] = Antiepileptic activity in male CF1 mice 2 hr after oral administration measured in neurological toxicity (Tox) test at a dose of 10 mg/kg (no. of animals treated /protected); activity value is 0/4; assay type: functional, Mus musculus
[34] = Antiepileptic activity in male CF1 mice 0.25 hr after oral administration measured in neurological toxicity (Tox) test at a dose of 10 mg/kg (no. of animals treated /protected); activity value is 0/4; assay type: functional, Mus musculus

| SMILES | TD50 [1] [mg/kg] | Activity [2] | Activity [4] | Average seizure score (Rattus norvegicus [5]) | Reduction (Rattus norvegicus [7]) [%] | Reduction (Rattus norvegicus [8]) [%] | Activity [9] | selectivity ratio [10] | Activity [11] | Activity [12] | TPE [15] | Dose [17] | Average seizure score (Rattus norvegicus [18]) | TPE [19] | Activity [24] | other results |
| --- | --- | --- | --- | --- | --- | --- | --- | --- | --- | --- | --- | --- | --- | --- | --- | --- |
| COC(=O)C1C(=O)C=C(NCc2ccccc2)CC1C (stereo not given) | > 500 | 0 | 0 | 5 | 29 | 0 | 0 | 7.7 | 0 | 0 | 1 | <=100 mg kg-1 | 3.6 | 0.5 | 1 | ED50 [3]: 42 mg/kg; Activity [6]: 0.1; selectivity ratio [13]: 18.7; TPE [14]: 0.5 h; Average seizure score (Rattus norvegicus [16]): 2.6; Activity [20]: 2; Reduction (Rattus norvegicus [21]): 40%; ED50 (Rattus norvegicus [22]; Rattus norvegicus, Cornea): 78.3 mg/kg; Dose [23]: 13 mg/kg |
| COC(=O)C1C(=O)C=C(Nc2ccc(Cl)cc2)CC1C (stereo not given) | > 380 | 0 | 0 | 4.9 | 67 | 0 | 0 | 9.7 | 0 | 0 | 2 | <=100 mg kg-1 | 1.7 | 0.5 | 1 | Activity [25]: 4; Reduction (Rattus norvegicus [26]): 40%; Activity [27]: 3; Reduction (Rattus norvegicus [28]): 40%; Reduction (Rattus norvegicus [29]): 49%; Activity [30]: 0; Activity [31]: 3; Activity [32]: 0; Activity [33]: 0; ED50 (Rattus norvegicus [22]; rat, in vivo): 34.2 mg/kg; Activity [34]: 0 |
